Screens (PubChem BioAssay)
Only some compounds are listed: those with a hit (about 3.5% of all), similar ones and a draw of the others.
MrgX1 antagonist: blocks BAM8-22 activation of human MrgX1 receptor; Q96LB2; MRGX1-HEK293 calcium flux, Fluo-4, BAM8-22 antagonism; active compounds read low; B-score at 10 µM; actives 1.3% (n = 310,000); AID 588676;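 active = calcium-response B-score plate-corrected more than 3 library SD below zero, starting fluorescence within 5 deviations, no agonist response on first addition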;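 note: peak minus trough fluorescence over baseline after final BAM8-22 challenge near maximal dose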
Target sequence (Q96LB2 whole entry, looked up): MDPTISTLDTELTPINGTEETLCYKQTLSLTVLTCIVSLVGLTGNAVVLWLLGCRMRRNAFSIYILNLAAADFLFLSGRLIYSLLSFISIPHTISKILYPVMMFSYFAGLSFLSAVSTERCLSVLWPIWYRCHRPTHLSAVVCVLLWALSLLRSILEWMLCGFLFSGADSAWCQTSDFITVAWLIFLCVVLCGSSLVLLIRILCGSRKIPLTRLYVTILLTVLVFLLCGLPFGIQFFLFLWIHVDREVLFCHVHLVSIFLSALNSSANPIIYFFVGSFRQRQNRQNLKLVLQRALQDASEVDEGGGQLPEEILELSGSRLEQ
MrgX1 allo act: allosterically activates human MrgX1 receptor signaling | MrgX1-HEK293, Fluo-4 calcium flux, FDSS; active compounds read high | B-score at 10 µM | actives 0.63% (n = 310,000);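 active = plate-corrected calcium response at least 3 library SD above typical, normal starting fluorescence, not activating the receptor alone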;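 note: compound read alongside a low EC10 to EC30 dose of BAM8-22 agonist; peak minus trough fluorescence over baseline measured at the second addition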
MrgX1 ag: activates human MrgX1 receptor signaling; actives 0.44% (n = 310,000); MrgX1-HEK293 cells, Fluo-4 calcium fluorescence, agonist mode; active compounds read high; Q96LB2; AID 588627; B-score at 10 µM;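 active = calcium response B-score plate-corrected fluorescence ratio at least 3 library SD, with starting fluorescence B-score inside 5 SD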
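Material: HEK293 cells stably expressing human MrgX1 receptor | Quantity: 15,000 cells per well | Times: Cells plated overnight, dye loaded 0.5 h 37 °C, 0.5 h room temperature | Measured by: Kinetic Fluo-4 NW fluorescence of intracellular calcium | Control set: Positive and negative controls per plate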
RGS4 block: human RGS4 inhibition. P49798. HEK293 M3R/RGS4 inducible, Fluo-4 calcium flux; active compounds read high; triggered by carbachol at its EC20. B-score at 10 µM. actives 0.45% (n = 310,000). AID 463165;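 active = B-score, a plate-corrected calcium signal, over three deviations above library mean, with baseline fluorescence within five deviations of library mean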;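 note: RGS4 expression induced by doxycycline in cells with stable M3 receptor; B-score is computed from the integrated fluorescence ratio over baseline after carbachol; higher B-score means a larger calcium signal and so more RGS4 inhibition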
RGS4 pot: potentiators or activators of RGS4. HEK293 M3R/inducible RGS4, carbachol calcium flux Fluo4; active compounds read low. B-score at 10 µM. actives 0.92% (n = 310,000);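 active = B-score of the integrated calcium signal more than 4 SD below the library mean, with starting fluorescence not abnormally high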;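 note: negative B-score means reduced calcium response which marks RGS4 activation or potentiation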
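Reagent: ECmax carbachol challenge; Test system: M3R-expressing HEK293 line, RGS4 induced by doxycycline; Schedule: overnight RGS4 induction, 30 min dye load 37 °C, 20 min compound RT; Detection: calcium dye Fluo4 fluorescence; Read-out: Agonist-evoked peak-minus-minimum fluorescence over baseline, integrated ratio, B score.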
Each line names hits and unclear results; the compound was inactive in the other large screens.

CCc1noc(C)c1C(=O)N1CC(C)OC(C)C1 (stereo not drawn)	none
Cc1ccc(CCC(=O)Nc2ccc([N+](=O)[O-])cc2)o1	none
Nc1ncnc(Oc2cccc3cccnc23)c1[N+](=O)[O-]	MrgX1 antagonist -5
Cc1ccc2[nH]c(=O)c(C(c3nnnn3CC3CCCO3)N3CCCc4ccccc43)cc2c1 (stereo not drawn)	none
CN(C)c1ccc(/C=C(/C#N)C(=O)NCc2ccccc2)o1	MrgX1 antagonist -4.9
Cc1ccc(-n2[nH]c(C)c(C=Nc3ccc(S(=O)(=O)Nc4nccs4)cc3)c2=O)cc1	none
CC(SC#N)C(=O)C12CC3CC(CC(C3)C1)C2 (stereo not drawn)	MrgX1 antagonist -5.1
c1coc(-c2nnc3sc(Cc4cccs4)nn23)c1	MrgX1 antagonist -7.15
C=C(C)Cn1cnc2c(oc3nc4c(cc32)CCCC4)c1=O	none
CCOC(=O)c1c(CSc2ccc(CC)cc2)oc2ccc(O)c(CN(C)C)c12	MrgX1 antagonist -5.9
O=C(Cn1c(=O)n(-c2ccccc2)c(=O)n1CC(=O)N1CCCCC1)N1CCCCC1	MrgX1 ag 36
Cc1ccc(S(=O)(=O)N(CC(=O)Nc2cccc(N(C)S(C)(=O)=O)c2)c2ccc(Cl)c(Cl)c2)cc1	RGS4 pot -10.6
c1ccc(-c2nc3ccccc3[nH]2)nc1	none
CSc1ccc(CCNC(=O)c2ccc(CS(=O)Cc3ccccc3Cl)o2)cc1 (stereo not drawn)	MrgX1 antagonist -6
O=C(Cn1nc(-c2ccc(Cl)cc2)c2ccccc2c1=O)NN1CCOCC1	none
CN(CC(=O)Nc1ccccc1Cl)C(=O)c1cccc(S(=O)(=O)N2CCN(Cc3ccccc3)CC2)c1	none
Clc1ccc(OCCCCN2CCCCC2)cc1	RGS4 pot -7.1
CCCCN1C=CC(=C2C(=O)c3ccccc3C2=O)C=C1	none
Cc1nn(C)c(C(=O)N/N=C/c2ccccc2)c1[N+](=O)[O-]	RGS4 pot -9.9
Cc1cc(C(=O)NCCCn2ccnc2)sc1-c1ccccc1	none
CCN(Cc1ccc(C#CCCO)cc1)CC1CCCN(CCc2cccc(OC)c2)C1 (stereo not drawn)	RGS4 pot -7.01
O=C(CSc1nnc2ccccn12)Nc1nsc(-c2ccccc2)n1	none
Cc1ccc(NC(=O)c2nn(C34CC5CC(CC(C5)C3)C4)cc2[N+](=O)[O-])cc1	MrgX1 antagonist -5
Cc1cc(=O)[nH]c(N/N=C/c2ccc(OC(=O)c3cccnc3)cc2)n1	none
CCOC(=O)c1[nH]c(C)c(/C(O)=C2\C(=O)C(=O)N(CCN(C)C)C2c2ccncc2)c1C (stereo not drawn)	none
CCS(=O)(=O)C1=NN2C(=N)/C(=C\c3ccc(OS(=O)(=O)c4ccccc4)cc3)C(=O)N=C2S1	MrgX1 allo act 7.2
CCCCC1S/C(=N/N=C/c2ccc(OC)cc2)N(Cc2ccc(OC)cc2)C1=O (stereo not drawn)	MrgX1 antagonist -5.31
Cc1oc(-c2ccccc2F)nc1CS(=O)(=O)CC(=O)NCCN(C)C1CCCCC1	MrgX1 antagonist -5.7
CCCn1c(NC(=O)c2cccc(S(=O)(=O)N3CCCC3)c2)nc2ccccc21	none
O=[N+]([O-])c1cccc(/C=N/Nc2nc(NCc3ccccc3)nc(N3CCOCC3)n2)c1O	MrgX1 ag 34
COc1ccc(N2CCN(C(=O)c3ccc4c(c3)NC(=O)C(CSCc3cccc(F)c3)N4)CC2)cc1 (stereo not drawn)	MrgX1 ag 36
COc1ccc(-c2c(-c3ccsc3)oc3ccc(N4CCOCC4)cc23)cc1	none
CCOC(=O)N1CCC(=NNC(=O)COc2ccc(OC)cc2)CC1	none
Cc1cc(/C=N/n2c(COc3ccccc3C)nc3ccccc3c2=O)c(O)c([N+](=O)[O-])c1	MrgX1 antagonist -6.5
Cc1ncc(C[n+]2csc(CCOC(=O)CC34CC5CC(CC(C5)C3)C4)c2C)c(N)n1	none
CCOCCCNC(=O)c1ccc2c(=O)n(CCCOCC)c(=S)[nH]c2c1	MrgX1 allo act 13
O=C(NCc1cccnc1)c1ccc(Br)s1	none
COc1ccc(-c2nc(N)n(C(=O)c3ccccc3Cl)n2)cc1	none
Cc1cc(NC(=O)CSc2nnc(-c3ccco3)n2Cc2ccco2)no1	none
